Measured values as given in ChEMBL document CHEMBL1136128, “3-(2-Benzyloxyphenyl)isoxazoles and isoxazolines: synthesis and evaluation as CFTR activators” (Bioorg Med Chem Lett, 2003).

Columns and labels:
[1] = substrate: COC(=O)C1CC(c2cc(Br)ccc2OCc2ccc(OC)cc2)=NO1; experiment: (§1) Vmax (maximal I influx) of compound against CFTR (cystic fibrosis transmembrane conductance regulator) in rat was determined
Summary of the method: (§2)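 Cells stably co-expressing human wild-type CFTR and YFP-H148Q were grown to confluence in 96-well plates and washed in PBS. Compounds were added from DMSO stocks, with full dose–responses run. A 100 mM inward iodide gradient was applied at 37 °C. Iodide influx was taken from the slope of the YFP fluorescence time course. Kd and Vmax (mM/s) are means of three or more experiments.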

[2] = substrate: COC(=O)C1CC(c2ccccc2OCc2ccc(Br)cc2)=NO1; experiment: as §1; summary of the method: as §2
[3] = substrate: COC(=O)C1CC(c2ccccc2OCc2ccc(OC)cc2)=NO1; experiment: as §1; summary of the method: as §2
[4] = substrate: COC(=O)C1CC(c2ccccc2OCc2cccc(OC)c2)=NO1; experiment: as §1; summary of the method: as §2
[5] = substrate: COC(=O)c1cc(-c2ccccc2OCc2ccc(Br)cc2)no1; experiment: as §1; summary of the method: as §2
[6] = substrate: COC(=O)c1onc(-c2ccccc2OCc2ccc(Br)cc2)c1C(=O)OC; experiment: as §1; summary of the method: as §2
[7] = substrate: COc1ccc(COc2ccc(Br)cc2-c2cc(CO)on2)cc1; experiment: as §1; summary of the method: as §2
[8] = substrate: COc1ccc(COc2ccccc2-c2cc(CCO)on2)cc1; experiment: as §1; summary of the method: as §2
[9] = substrate: COc1ccc(COc2ccccc2-c2cc(CO)on2)cc1; experiment: as §1; summary of the method: as §2
[10] = substrate: COc1ccc(COc2ccccc2C2=NOC(CCl)C2)cc1; experiment: as §1; summary of the method: as §2
[11] = substrate: COc1ccc(COc2ccccc2C2=NOC(CO)C2)cc1; experiment: as §1; summary of the method: as §2
[12] = substrate: COc1cccc(COc2ccccc2-c2cc(CCO)on2)c1; experiment: as §1; summary of the method: as §2
[13] = substrate: COc1cccc(COc2ccccc2-c2cc(CO)on2)c1; experiment: as §1; summary of the method: as §2
[14] = substrate: COc1cccc(COc2ccccc2C2=NOC(CCl)C2)c1; experiment: as §1; summary of the method: as §2
[15] = substrate: COc1cccc(COc2ccccc2C2=NOC(CO)C2)c1; experiment: as §1; summary of the method: as §2
[16] = substrate: ClCc1cc(-c2ccccc2OCc2ccc(Br)cc2)no1; experiment: as §1; summary of the method: as §2
[17] = substrate: OCCc1cc(-c2ccccc2OCc2ccc(Br)cc2)no1; experiment: as §1; summary of the method: as §2
[18] = substrate: OCc1cc(-c2ccccc2OCc2ccc(Br)cc2)no1; experiment: as §1; summary of the method: as §2

B1: Cystic fibrosis transmembrane conductance regulator (Rattus norvegicus), P34158 (protein)
chain: MQKSPLEKASFISKLFFSWTTPILRKGYRHHLELSDIYQAPSSDSADHLSEKLEREWDREQASKKKPQLIHALRRCFVWRFVFYGVLLYLGEVTKAVQPVLLGRIIASYDPDNTEERSIAIYLGIGLCLLFIVRTLLLHPAIFGLHHIGMQMRIAMFSLIYKKTLKLSSRVLDKISIGQLISLLSNNLNKFDEGLALAHFIWIAPLQVVLLMGLLWDLLQFSAFCGLGLLIVLVIFQAILGKMMVKYRDKRAAKINERLVITSEVIDNIYSVKAYCWESAMEKIIESLREEELKMTRRSAYMRFFTSSAFFFSGFFVVFLSVLPYTVINGIVLRKIFTTISFCIVLRMSVTRQFPTAVQIWYDSLGMIRKIQDFLQTQEYKVLEYNLMFTGLVMENVTAFWEEGFQELLEKVQLNNDDRKTSNGENHLSFSHLCLVGNPVLKNINLNIKKGEMLAITGSTGAGKTSLLMLILGELEASEGIIKHSGRVSFSSQISWIMPGTIKENIIFGVSYDEYRYKSVVKACQLQEDITKFAEQDNTVLGEGGVTLSGGQRARISLARAVYKDADLYLLDSPFGYLDVLTEEQIFESCVCKLMASKTRILVTSKMEQLKKADKILILHEGSSYFYGTFSELQSLRPDFSSKLMGYDTFDQFTEERRSSILTETLRRFSVDDASTTWNKAKQSFRQTGEFGEKRKNSILSSFSSVKKISIVQKTPLSIEGESDDLQERRLSLVPDSEHGEAALPRSNMITAGPTFPGRRRQSVLDLMTFTPSSVSSSLQRTRASIRKISLAPRISLKEEDIYSRRLSQDSTLNITEEINEEDLKECFFDDMVKIPTVTTWNTYLRYFTLHRGLFAVLIWCVLVFLVEVAASLFVLWLLKNNPVNGGNNGTKIANTSYVVVITSSSFYYIFYIYVGVADTLLALSLFRGLPLVHTLITASKILHRKMLHSILHAPMSTFNKLKAGGILNRFSKDIAILDDFLPLTIFDFIQLLFIVVGAIIVVSALQPYIFLATVPGLAVFILLRAYFLHTSQQLKQLESEGRSPIFTHLVTSLKGLWTLRAFRRQTYFETLFHKALNLHTANWFMYLATLRWFQMRIDMIFVLFFIVVTFISILTTGEGEGTTGIILTLAMNIMSTLQWAVNSSIDTDSLMRSVSRVFKFIDIQTEESICTKIMKELHSEDSPNALVIKNEHVKKCDTWPSGGEMVVKDLTVKYVDDGNAILENISFSISPGQRVGLLGRTGSGKSTLLSAFLRMLNIKGEIQIDGVSWNSMTLQEWRKAFGVITQKVFIFSGTFRQNLDPNGKWRDEEIWKVADQVGLKSVIEQFPGQLNFTLVDGGYVLSHGHKQLMCLARSVLSKAKIILLDEPSANLDPITYQVIRRVLRQAFAGCTVVLCEHRIEAMLDCQRFLVIEQGNVWQYESLQALLSEKSVFQRALSSSEKMKLFHGRHSSKQKPRTQITAVKEETEEEVQETRL
Vmax [1]: 1.04 mM/s | Vmax [2]: 0.81 mM/s | Vmax [3]: 1.13 mM/s | Vmax [4]: 1.08 mM/s | Vmax [5]: 1.01 mM/s | Vmax [6]: 0.97 mM/s | Vmax [7]: 1.03 mM/s | Vmax [8]: 1.05 mM/s | Vmax [9]: 1.06 mM/s | Vmax [10]: 1.2 mM/s | Vmax [11]: 1.07 mM/s | Vmax [12]: 0.94 mM/s | Vmax [13]: 1.04 mM/s | Vmax [14]: 1.02 mM/s | Vmax [15]: 0.99 mM/s | Vmax [16]: 1.02 mM/s | Vmax [17]: 1.02 mM/s | Vmax [18]: 1.06 mM/s
